# High-throughput results deposited in PubChem by The Scripps Research Institute Molecular Screening Center.
# Only some compounds are listed: those with a hit (about 1.6% of all), similar ones and a draw of the others.
# UHRF1 MBD2 ctr = UHRF1 methyl-DNA binding inhibition | Q96T88 | UHRF1 binding to methylated oligo, TR-FRET | inhibition, % at 4.4 µM | 370,000 compounds, 0.75% hits; in the data active means inhibition above about 21%;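 further: UHRF1 SRA domain binding a hemimethylated CpG hairpin DNA probe; 0% = median of test compound wells and 100% = reference inhibitor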
# LEDGF integ inh = blocks HIV-1 LEDGF/p75-dependent DNA integration. TR-FRET IN-LEDGF/p75 DNA integration, Eu/Cy5. inhibition, % at 3.7 µM. 370,000 compounds, 0.64% hits. AID 743269;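 active means inhibition above the screen-wide mean plus 3 SD, cut at about 13% in these data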;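 further: signal is the Cy5 over europium emission ratio at 671 and 618 nm; 0% = plate median of compound wells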
# TDP2 inh = blocks human TDP2 phosphodiesterase activity. inhibition, % at 12.8 µM. recombinant TDP2, T5PNP hydrolysis, p-nitrophenol absorbance 415 nm. AID 720702. 370,000 compounds, 0.34% hits;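 active means inhibition above the mean of all tested compounds plus 3 SD, set per campaign, cut at about 25% in these data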;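 further: 0% = DMSO with enzyme and 100% = buffer with substrate but no TDP2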
#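 Evaluation: % inhibition relative to enzyme-containing and enzyme-free wells. Material: recombinant human TDP2. Benchmarks: enzyme-free and DMSO wells. Timing: enzyme reaction with compound for 2 h at 37 °C. Compound dosing: 12.8 µM only. Measured by: p-Nitrophenol epi absorbance. Reagent: T5PNP substrate at 5 mM, a TopII-DNA adduct mimic. Replication: single well per compound.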
# MBD2 DNA inh = blocks human MBD2 binding to methylated DNA; 370,000 compounds, 0.31% hits; AID 686964; inhibition, % at 4.4 µM; TR-FRET, MBD2 binding to methylated oligonucleotide; in the data active means inhibition above about 13%
# Target sequence (Q9UBB5 whole entry, looked up): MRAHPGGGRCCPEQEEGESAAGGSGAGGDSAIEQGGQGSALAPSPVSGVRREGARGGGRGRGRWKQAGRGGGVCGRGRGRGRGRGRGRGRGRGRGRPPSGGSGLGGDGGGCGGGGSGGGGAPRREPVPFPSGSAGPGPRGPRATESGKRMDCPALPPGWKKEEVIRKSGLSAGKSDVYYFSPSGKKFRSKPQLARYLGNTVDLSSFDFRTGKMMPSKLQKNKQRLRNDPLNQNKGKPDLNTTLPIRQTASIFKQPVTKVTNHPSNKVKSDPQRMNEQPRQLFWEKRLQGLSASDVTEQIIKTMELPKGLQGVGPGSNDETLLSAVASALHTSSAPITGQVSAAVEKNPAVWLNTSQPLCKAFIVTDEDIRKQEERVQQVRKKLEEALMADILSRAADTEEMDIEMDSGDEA
# IN multimer act = counter-screen for LEDGF/p75 integration inhibitors: HIV-1 integrase multimerization activators | shares compounds with LEDGF integ inh | TR-FRET HIV-1 integrase multimerization, biochemical | activation, % at 7.7 µM | 2,000 compounds, 17% hits | AID 1053131; in the data active means activation above about 8.9%
# TRFRET interf = counter-screen for LEDGF/p75 integration inhibitors: TR-FRET optical interference; shares compounds with LEDGF integ inh; TR-FRET optical interference counterscreen, HIV-1 IN multimerization; inhibition, % at 7.7 µM; 2,000 tested, under 10 active;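 active means inhibition above the mean over all tested compounds plus 3 SD, which no compound reached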;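 further: 0% = integrase with antibodies and DMSO and 100% = antibodies without integrase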
# LEDGF integ conf = confirmation of HIV-1 LEDGF/p75-dependent integration inhibitors | shares compounds with LEDGF integ inh | TR-FRET LEDGF/p75-dependent HIV-1 integration, biochemical | inhibition, % at 3.7 µM | 2,000 compounds, 36% hits | AID 1053136; in the data active means inhibition above about 14%
# An asterisk follows results filed as active; . = not tested or not shown.
SMILES,UHRF1 MBD2 ctr,LEDGF integ inh,TDP2 inh,MBD2 DNA inh,IN multimer act,TRFRET interf,LEDGF integ conf
Cc1ccc(-c2nn(-c3ccccc3)cc2CO)o1,0,15*,8,-6,0,0,4
CCN(CC)c1ccc(N=Cc2cc(Br)ccc2O)cc1,-4,24*,-3,-7,6,-23,7
O=C(O)CCC(=O)Nc1ccc(N2CCCCCC2)cc1,-2,14*,13,-3,5,-25,-10
CCC(=O)Nc1nc2ccccc2n1Cc1ccc(C)cc1,1,14*,-4,3,-1,3,13
CCc1cccc(OCCCCNCCOC)c1,1,0,4,3,.,.,.
Cc1ccc(C(=O)NNC(=O)C2CCN(c3nccc(C)n3)CC2)cc1,4,18*,5,4,0,-1,-6
Cc1cc(OCc2nnc(SCC(=O)O)n2-c2ccccc2)ccc1Cl,1,0,7,0,.,.,.
O=C(Nc1ccc(Cl)c(Cl)c1)C1CCCN(c2nnc(-n3cccc3)s2)C1 (stereo not given),1,5,-4,-6,.,.,.
O=C(CO)N/N=C/c1ccccc1F,-1,-1,-11,1,.,.,.
CC(C)C[C@@H](CN1CCC[C@H]1CN1C(=O)C(=O)NC[C@@H]1Cc1ccc(O)cc1)N1C[C@H](Cc2ccc(O)cc2)N(CCc2ccccc2)C(=O)C1=O,3,73*,0,3,3,-16,-10
CCOC(=O)N/N=C/c1ccccc1F,-3,-1,-3,-2,.,.,.
CCCCCCCCN1C(=O)[C@@H](CC(=O)NCCCOC)C[C@@]2(C(=O)OC)C1=C[C@H](C(C)(C)C)O[C@@H]2C,-3,0,-4,-2,.,.,.
O=C(NCc1cccs1)c1ccc2sc([C@@H]3O[C@H](CO)[C@H](O)[C@H](O)[C@H]3O)nc2c1,1,33*,-7,-3,-1,3,-10
Nc1cc(=O)[nH]c(SCC(=O)NC2CCCCCCC2)n1,4,70*,-9,8,-5,23,14*
Oc1ccc(/C=N/Nc2ccc(Cl)nn2)c(O)c1O,21*,70*,11,6,31*,-111,62*
COc1cc(-c2cc(=O)c3ccc(O)cc3o2)cc(OC)c1OC,4,3,3,6,.,.,.
COC(=O)Cn1nc(-c2ccc(C)c(S(=O)(=O)N(C)C)c2)c2ccccc2c1=O,0,3,9,1,.,.,.
CCC1CCc2sc(C(=O)OCC(=O)N(CCOC)c3c(N)n(Cc4ccccc4)c(=O)[nH]c3=O)cc2C1 (stereo not given),-1,0,0,-2,.,.,.
Cc1cc(NS(=O)(=O)c2ccc(NC(=O)CSc3nnc(-c4ccncc4)n3Cc3ccco3)cc2)nc(C)n1,7,36*,-2,6,1,-5,-9
O=C(NCCCO)c1ccc(CSc2nc3ccccc3[nH]2)cc1,1,17*,-5,5,0,0,-5
O=C(Cc1csc(N2CCOCC2)n1)N/N=C/c1ccc(O)c(O)c1O,5,55*,4,1,44*,-157,60*
Cc1nccc2oc(=O)c(NC(=O)c3ccc(Cl)cc3)cc12,0,-5,8,2,.,.,.
CC(=NNC1=NCCN1)c1cnn(C2=NCCN2)c1C,-1,18*,1,-2,1,-3,-1
COc1c(NC=O)c2c(c([N+](=O)[O-])c1OC)C(=O)OC2,4,14*,-16,-5,0,0,-1
Cc1cc(C)c2c(N)c(S(=O)c3ccc(C(C)(C)C)cc3)sc2n1 (stereo not given),1,36*,-5,-1,1,-4,-4
COc1cccc(C(=O)NNc2nc(C)cc(C)n2)c1,2,-1,6,5,.,.,.
